Test results reported in ChEMBL document CHEMBL4425130, “Macrocyclic Prodrugs of a Selective Nonpeptidic Direct Thrombin Inhibitor Display High Permeability, Efficient Bioconversion but Low Bioavailability” (J Med Chem, 2016).
Values after ≈ are worked out from the molar mass of the structure shown. Each block holds one compound with its values, some of them ahead of it.

Key:
Prothrombin = Prothrombin (Homo sapiens, UniProt P00734); assay: Inhibition of human alpha-thrombin using S-2366 as substrate after 40 mins
Serine protease 1 = Serine protease 1 (Homo sapiens, UniProt P07477); assay: Inhibition of human trypsin 1 using S-2222 as substrate preincubated for 300 secs followed by substrate addition measured after 40 mins
Method in brief: (§1)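 Human proteases assayed at one substrate concentration with ten inhibitor concentrations at 37 °C, ≤1.3% DMSO, in an enzyme-specific Tris-HCl pH 7.4 buffer. Enzyme and inhibitor preincubated 300 s, then substrate added; absorbance read at 405 nm after 40 min. IC50 converted to Ki by IC50 = Ki(1+S/KM), using KM measured under assay conditions.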

[1] = Solubility of the compound in phosphate buffer at pH 7.4 at 25 degC after 24 hrs by ultraperformance LC/MS/MS method
[2] = Apparent permeability across apical to basolateral side in human Caco2 cells at 10 uM after 45 to 120 mins by ultraperformance LC/MS/MS method; details: Caco-2
[3] = Efflux ratio of apparent permeability across basolateral to apical over apical to basolateral side in human Caco2 cells at 10 uM after 45 to 120 mins by ultraperformance LC/MS/MS method; details: Caco-2
[4] = Prodrug conversion in human plasma assessed as esterase-mediated metabolite formation after 4 hrs; format: ADME, cell-free
[5] = Prodrug conversion in rat hepatocytes assessed as esterase-mediated 3-((3-(2-(2-(Aminomethyl)-5-chlorobenzylamino)-2-oxoethyl)-4-methyl-2-oxo-5,6-dihydropyridin-1(2H)-ylamino)methyl)benzoic acid formation at 4 uM after 40 mins by ultraperformance liquid chromatographic method; format: ADME, cell-based
[6] = Prodrug conversion in human hepatocytes assessed as esterase-mediated formaldehyde formation at 4 uM after 40 mins by ultraperformance liquid chromatographic method; format: ADME, cell-based; details: isolated protein
Method in brief: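 Cryopreserved human hepatocytes at 10^6 viable cells/mL, thawed and pre-warmed 10 min at 37 °C. Compound added from CH3CN stock at 4 µM final. Incubated 40 min, then quenched in cold CH3CN, with compound-free incubations as blanks. Metabolites assigned by LC-MS product ion spectra.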

[7] = Prodrug conversion in human liver microsomes assessed as 3-((3-(2-(2-(Aminomethyl)-5-chlorobenzylamino)-2-oxoethyl)-4-methyl-2-oxo-5,6-dihydropyridin-1(2H)-ylamino)methyl)benzoic acid formation in presence of NADPH; format: ADME, Microsome
[8] = Prodrug conversion in human liver microsomes assessed as 3-((3-(2-(2-(Aminomethyl)-5-chlorobenzylamino)-2-oxoethyl)-4-methyl-2-oxo-5,6-dihydropyridin-1(2H)-ylamino)methyl)benzoic acid formation in absence of NADPH; format: ADME, Microsome
[9] = Apparent terminal half life in Han Wistar rat at 1 umol/kg, po administered via gavage by LC-MS/MS method; format: ADME, organism-based; details: in vivo, read-out: betat1/2(app) (converted)
Method in brief: (§2)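 Male Han Wistar rats, cannulated in the carotid artery for sampling and the jugular vein for i.v. dosing, one week before the study (two days before for intraduodenal dosing). Single doses: 0.5 µmol/kg i.v., or 1 µmol/kg by gavage or intraduodenally. Vehicles were 5% mannitol in water or DMA:TEG:water (1:1:1). Plasma sampled up to 24 h and analysed by LC-MS/MS. Non-compartmental analysis; means of n=3, with F from mean AUCinf.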

[10] = Cmax in Han Wistar rat at 1 umol/kg, po administered via gavage by LC-MS/MS method; format: ADME, organism-based; design: dose 1 umol/kg, route oral; details: in vivo; method in brief: as §2
[11] = Apparent terminal half life in Han Wistar rat at 1 umol/kg administered intraduodenally by LC-MS/MS method; format: ADME; details: in vivo, read-out: betat1/2(app) (converted); method in brief: as §2
[12] = AUCinfinity in Han Wistar rat assessed as 3-((3-(2-(2-(Aminomethyl)-5-chlorobenzylamino)-2-oxoethyl)-4-methyl-2-oxo-5,6-dihydropyridin-1(2H)-ylamino)methyl)benzoic acid formation at 1 umol/kg administered intraduodenally by LC-MS/MS method; format: ADME; design: dose 1 umol/kg, route intraduodenal, time infinity; details: in vivo, other; method in brief: as §2
[13] = Bioavailability in Han Wistar rat assessed as 3-((3-(2-(2-(Aminomethyl)-5-chlorobenzylamino)-2-oxoethyl)-4-methyl-2-oxo-5,6-dihydropyridin-1(2H)-ylamino)methyl)benzoic acid formation at 1 umol/kg administered intraduodenally by LC-MS/MS method; format: ADME, organism-based; details: in vivo, other; method in brief: as §2
[14] = Cmax in Han Wistar rat at 1 umol/kg administered intraduodenally by LC-MS/MS method; format: ADME; design: dose 1 umol/kg, route intraduodenal; details: in vivo; method in brief: as §2
[15] = AUCinfinity in Han Wistar rat assessed as 3-((3-(2-(2-(Aminomethyl)-5-chlorobenzylamino)-2-oxoethyl)-4-methyl-2-oxo-5,6-dihydropyridin-1(2H)-ylamino)methyl)benzoic acid formation at 1 umol/kg, po administered via gavage by LC-MS/MS method; format: ADME, organism-based; design: dose 1 umol/kg, time infinity, route oral; details: in vivo; method in brief: as §2
[16] = Oral bioavailability in Han Wistar rat assessed as 3-((3-(2-(2-(Aminomethyl)-5-chlorobenzylamino)-2-oxoethyl)-4-methyl-2-oxo-5,6-dihydropyridin-1(2H)-ylamino)methyl)benzoic acid formation at 1 umol/kg administered via gavage by LC-MS/MS method; format: ADME, organism-based; details: in vivo; method in brief: as §2
physchem = details: 1-octanol/phosphate buffer, pH 7.4
[17] = Intrinsic clearance in Sprague-Dawley rat liver microsomes at 1 umol/L after 7 to 30 mins by LC-MS/MS method; format: ADME, Microsome; details: read-out: CLH
Cytochrome P450 3A4 = Cytochrome P450 3A4 (Homo sapiens, UniProt P08684); assay: Inhibition of human CYP3A4; format: ADME
Plasma = assay: Anticoagulant activity in human citrated plasma assessed as concentration required to double activated partial thromboplastin time after 3 mins by coagulation analyser; format: functional, cell-free; details: 0.05 h
Rattus norvegicus = species: Rattus norvegicus; assay: Antithrombotic activity in rat caval vein thrombosis model assessed as prevention of venous thrombosis; format: functional, organism-based
[18] = Inhibition of human tissue factor/F7a using spectrozyme as substrate preincubated for 300 secs followed by substrate addition measured after 40 mins; method in brief: as §1
Coagulation factor IX = Coagulation factor IX (Homo sapiens, UniProt P00740); assay: Inhibition of human F9a using pefachrome F9a as substrate preincubated for 300 secs followed by substrate addition measured after 40 mins
Coagulation factor X = Coagulation factor X (Homo sapiens, UniProt P00742); assay: Inhibition of human F10a using S-2765 as substrate preincubated for 300 secs followed by substrate addition measured after 40 mins; method in brief: as §1
Coagulation factor XI = Coagulation factor XI (Homo sapiens, UniProt P03951); assay: Inhibition of human F11a using S-2366 as substrate preincubated for 300 secs followed by substrate addition measured after 40 mins; method in brief: as §1
Plasminogen = Plasminogen (Homo sapiens, UniProt P00747); assay: Inhibition of human plasmin using S-2366 as substrate preincubated for 300 secs followed by substrate addition measured after 40 mins; method in brief: as §1
[19] = molecular target: Thrombin & trypsin (Homo sapiens) (UniProt P00734+P07477+P07478+P35030); assay: Selectivity ratio of Ki for human trypsin 1 to Ki for human alpha-thrombin; format: protein assay
Homo sapiens [20] = species: Homo sapiens; assay: Selectivity ratio of Ki for human tissue factor/F7a to Ki for human alpha-thrombin
Homo sapiens [21] = species: Homo sapiens; assay: Selectivity ratio of Ki for human F9a to Ki for human alpha-thrombin
Homo sapiens [22] = species: Homo sapiens; assay: Selectivity ratio of Ki for human F10a to Ki for human alpha-thrombin
Homo sapiens [23] = species: Homo sapiens; assay: Selectivity ratio of Ki for human F11a to Ki for human alpha-thrombin
Homo sapiens [24] = species: Homo sapiens; assay: Selectivity ratio of Ki for human plasmin to Ki for human alpha-thrombin
[25] = Drug level in rat hepatocytes treated with Methyl 3-(((3-(2-((5-Chloro-2-(((methoxycarbonyl)amino)-methyl)benzyl)amino)-2-oxoethyl)-4-methyl-2-oxo-5,6-dihydropyridin-1(2H)-yl)amino)methyl)benzoate assessed as esterase-mediated compound formation at 4 uM after 40 mins by ultraperformance liquid chromatographic method; format: ADME, cell-based; details: isolated protein

Serine protease 1, sequence (P07477 whole entry): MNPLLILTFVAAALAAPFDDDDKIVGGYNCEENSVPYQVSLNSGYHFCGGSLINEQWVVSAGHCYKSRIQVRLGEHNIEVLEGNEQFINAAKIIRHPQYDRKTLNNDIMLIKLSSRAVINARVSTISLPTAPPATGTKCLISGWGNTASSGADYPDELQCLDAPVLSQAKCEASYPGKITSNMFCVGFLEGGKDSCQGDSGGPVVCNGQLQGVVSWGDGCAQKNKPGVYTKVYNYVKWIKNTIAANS
Coagulation factor XI, sequence (P03951 19-387 limits assumed): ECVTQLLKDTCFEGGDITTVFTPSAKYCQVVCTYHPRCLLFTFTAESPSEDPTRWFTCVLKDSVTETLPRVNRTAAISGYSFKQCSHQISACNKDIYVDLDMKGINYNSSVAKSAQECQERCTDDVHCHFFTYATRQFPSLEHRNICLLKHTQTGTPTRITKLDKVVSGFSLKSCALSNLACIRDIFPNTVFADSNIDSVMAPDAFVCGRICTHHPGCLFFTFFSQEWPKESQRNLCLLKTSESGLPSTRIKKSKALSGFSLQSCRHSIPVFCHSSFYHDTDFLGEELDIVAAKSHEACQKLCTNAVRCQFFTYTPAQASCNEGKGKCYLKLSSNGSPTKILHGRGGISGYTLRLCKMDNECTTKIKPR
Coagulation factor XI, sequence (P03951 388-625 limits assumed): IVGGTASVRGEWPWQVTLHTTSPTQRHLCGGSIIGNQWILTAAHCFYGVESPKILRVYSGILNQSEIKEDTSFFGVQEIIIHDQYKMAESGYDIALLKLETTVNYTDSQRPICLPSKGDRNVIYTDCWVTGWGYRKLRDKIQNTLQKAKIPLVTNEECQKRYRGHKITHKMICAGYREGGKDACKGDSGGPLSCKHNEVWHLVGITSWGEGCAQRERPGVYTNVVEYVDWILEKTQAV
Plasminogen, sequence (P00747 97-580 limits assumed): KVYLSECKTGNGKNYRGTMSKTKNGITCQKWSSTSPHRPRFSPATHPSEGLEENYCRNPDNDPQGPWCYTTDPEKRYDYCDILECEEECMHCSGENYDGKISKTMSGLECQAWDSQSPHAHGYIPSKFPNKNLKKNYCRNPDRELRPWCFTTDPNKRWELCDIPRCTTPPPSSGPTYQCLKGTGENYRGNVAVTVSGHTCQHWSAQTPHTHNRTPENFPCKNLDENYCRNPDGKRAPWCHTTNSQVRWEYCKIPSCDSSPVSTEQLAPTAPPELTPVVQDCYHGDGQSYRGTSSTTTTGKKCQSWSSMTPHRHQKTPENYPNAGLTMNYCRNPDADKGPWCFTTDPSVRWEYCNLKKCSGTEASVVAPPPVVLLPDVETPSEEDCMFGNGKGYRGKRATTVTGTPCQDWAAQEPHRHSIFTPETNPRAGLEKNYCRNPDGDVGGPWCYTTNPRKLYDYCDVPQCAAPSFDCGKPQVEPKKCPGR
Plasminogen, sequence (P00747 581-810 limits assumed): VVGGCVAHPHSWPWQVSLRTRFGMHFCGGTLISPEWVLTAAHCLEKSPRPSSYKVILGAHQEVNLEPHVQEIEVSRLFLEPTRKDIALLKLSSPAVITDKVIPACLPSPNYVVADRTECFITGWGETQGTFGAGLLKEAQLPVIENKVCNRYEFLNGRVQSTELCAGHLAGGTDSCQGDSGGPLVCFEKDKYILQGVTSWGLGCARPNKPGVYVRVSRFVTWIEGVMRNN
Coagulation factor IX, sequence (P00740 47-191 limits assumed): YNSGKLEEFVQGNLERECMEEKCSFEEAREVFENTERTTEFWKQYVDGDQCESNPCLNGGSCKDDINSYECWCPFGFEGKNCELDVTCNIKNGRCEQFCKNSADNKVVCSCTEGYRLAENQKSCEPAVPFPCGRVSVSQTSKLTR
Coagulation factor IX, sequence (P00740 227-461 limits assumed): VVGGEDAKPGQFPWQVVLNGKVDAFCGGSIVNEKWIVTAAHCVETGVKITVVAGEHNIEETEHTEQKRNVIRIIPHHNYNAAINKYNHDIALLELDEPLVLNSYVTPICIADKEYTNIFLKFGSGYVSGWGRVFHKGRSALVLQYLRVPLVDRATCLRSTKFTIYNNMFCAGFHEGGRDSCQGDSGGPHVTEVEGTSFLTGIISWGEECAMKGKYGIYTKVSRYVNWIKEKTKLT
Cytochrome P450 3A4, sequence (P08684 whole entry): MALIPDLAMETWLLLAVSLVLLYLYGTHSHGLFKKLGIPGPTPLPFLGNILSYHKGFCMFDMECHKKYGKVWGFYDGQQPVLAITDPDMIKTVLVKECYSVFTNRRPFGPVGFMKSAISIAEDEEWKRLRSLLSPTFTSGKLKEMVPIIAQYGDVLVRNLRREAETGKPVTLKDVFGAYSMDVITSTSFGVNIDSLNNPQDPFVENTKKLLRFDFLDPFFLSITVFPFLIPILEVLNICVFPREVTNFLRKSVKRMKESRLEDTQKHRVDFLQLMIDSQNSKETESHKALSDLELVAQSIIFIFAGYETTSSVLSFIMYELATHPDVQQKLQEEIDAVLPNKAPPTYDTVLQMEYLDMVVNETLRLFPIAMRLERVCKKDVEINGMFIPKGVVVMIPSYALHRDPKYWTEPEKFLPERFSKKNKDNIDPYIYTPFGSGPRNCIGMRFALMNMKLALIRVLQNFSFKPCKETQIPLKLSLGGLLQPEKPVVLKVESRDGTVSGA
Coagulation factor X, sequence (P00742 41-179 limits assumed): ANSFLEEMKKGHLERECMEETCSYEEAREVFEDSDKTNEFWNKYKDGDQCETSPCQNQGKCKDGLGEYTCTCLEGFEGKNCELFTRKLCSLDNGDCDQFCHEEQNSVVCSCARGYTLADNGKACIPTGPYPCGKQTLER
Coagulation factor X, sequence (P00742 235-488 limits assumed): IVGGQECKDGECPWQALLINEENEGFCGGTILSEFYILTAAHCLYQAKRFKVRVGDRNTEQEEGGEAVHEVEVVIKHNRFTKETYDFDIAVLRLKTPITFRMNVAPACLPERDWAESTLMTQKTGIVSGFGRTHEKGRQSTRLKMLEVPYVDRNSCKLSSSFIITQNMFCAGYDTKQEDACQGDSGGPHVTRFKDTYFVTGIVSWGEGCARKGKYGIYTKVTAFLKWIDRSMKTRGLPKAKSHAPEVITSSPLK

Ki (Prothrombin): 0.2 µM | Ki (Serine protease 1): > 5.4 µM | solubility at 24 h [1]: 120 µM (≈ 63.2 µg/mL) | Papp A→B at 10 µM [2]: 48 ×10⁻⁶ cm/s | efflux ratio at 10 µM [3]: 5.6 | Drug metabolism [4]: Metabolite_Notdetected | Drug metabolism [5]: Metabolite_Detected | Drug metabolism [6]: Metabolite_Detected | Drug metabolism [7]: Metabolite_Detected | Drug metabolism [8]: Metabolite_Detected | half-life [9]: 67.2 min | Cmax [10]: 11 nM | half-life [11]: 6.6 min | AUC [12]: 0.0081 µM·h | F [13]: 1.6% | Cmax [14]: 108 nM | AUC [15]: 0.0127 µM·h | F [16]: 2.5% | logD at 3 h (physchem): 2.3
SMILES: CC1=C2CC(=O)NCc3cc(Cl)ccc3CNC(=O)OCOC(=O)c3cccc(c3)CNN(CC1)C2=O

microsomal CLint at 1 µM [17]: 150 µL/min/mg | IC50 (Cytochrome P450 3A4): 13 µM | IC50 (Plasma): 0.68 µM | IC50 (Rattus norvegicus): 0.072 µM | Ki (Prothrombin): 0.0005 µM | Ki (Serine protease 1): > 5.4 µM | Ki [18]: > 33 µM | Ki (Coagulation factor IX): > 29 µM | Ki (Coagulation factor X): > 17 µM | Ki (Coagulation factor XI): > 19 µM | Ki (Plasminogen): > 19 µM | Ratio Ki [19]: > 1000 | Ratio Ki (Homo sapiens [20]): > 1000 | Ratio Ki (Homo sapiens [21]): > 1000 | Ratio Ki (Homo sapiens [22]): > 1000 | Ratio Ki (Homo sapiens [23]): > 1000 | Ratio Ki (Homo sapiens [24]): > 1000
SMILES: CC1=C(CC(=O)NCc2cc(Cl)ccc2CN)C(=O)N(NCc2ccccc2)CC1

Drug metabolism [25]: Metabolite_Detected
SMILES: CC1=C(CC(=O)NCc2cc(Cl)ccc2CNC(=O)OC(C)(C)C)C(=O)N(NCc2cccc(C(=O)O)c2)CC1
